Experimental data from different studies.
Protocols differ between the studies behind these lines.
ALK: ALK tyrosine kinase receptor (ALK, Homo sapiens, UniProt Q9UM73)
CCR2: C-C chemokine receptor type 2 (CCR2, Homo sapiens, UniProt P41597)
SLC47A1: Multidrug and toxin extrusion protein 1 (SLC47A1, Homo sapiens, UniProt Q96FL8)
SCN5A: Sodium channel protein type 5 subunit alpha (SCN5A, Homo sapiens, UniProt Q14524)
FASN: Fatty acid synthase (FASN, Gallus gallus, UniProt P12276)
FLT4: Vascular endothelial growth factor receptor 3 (FLT4, Homo sapiens, UniProt P35916)
SIRT6: NAD-dependent protein deacylase sirtuin-6 (SIRT6, Homo sapiens, UniProt Q8N6T7)
CTSB: Cathepsin B (CTSB, Homo sapiens, UniProt P07858)
CCR5: C-C chemokine receptor type 5 (CCR5, Homo sapiens, UniProt P51681)
MAPK10: Mitogen-activated protein kinase 10 (MAPK10, Homo sapiens, UniProt P53779)
TEK: Angiopoietin-1 receptor (TEK, Homo sapiens, UniProt Q02763)

SMILES	target	assay	test system	conditions	IC50 [µM]
Cc1cc(-c2cccc(OC(F)(F)F)c2)[nH]n1	ALK	enzyme activity, inhibitor, TR-FRET			95
CN(Cc1ccc(NC(=O)C2=Cc3cc(-c4ccc(OCCCO)cc4)ccc3CCC2)cc1)C1CCOCC1	CCR2	calcium signal, antagonist			0.045
CCS(=O)(=O)N1CC(CC#N)(n2cc(-c3ncnc4[nH]ccc34)cn2)C1	SLC47A1	transporter uptake, inhibitor, radiometric		2 min	76.7
O=C(Nc1ccn(Cc2ccc(O)cc2C(F)(F)F)n1)c1c(F)cccc1F	SCN5A	ion current, inhibitor			> 10
CN[C@H]1CC[C@@H](c2ccc(Cl)c(Cl)c2)c2ccccc21	Receptor-type tyrosine-protein phosphatase C (PTPRC, Homo sapiens, UniProt P08575)	enzyme activity, inhibitor, fluorescence			80
c1ccc(-c2ccc(-c3cnc4[nH]c5ccccc5c4c3)cc2)cc1	ALK	enzyme activity, inhibitor, ELISA			> 10
COc1cc(O)c(CC=C(C)C)c2c1C(=O)CC(c1ccc(O)cc1)O2 (centres unmarked)	FASN	enzyme activity, inhibitor, radiometric			> 100
Cc1cc(-c2cc(C#N)ccc2O[C@@H]2C[C@]2(CN)c2ccc(F)cc2F)n[nH]1 (racemic)	ALK	enzyme activity, inhibitor, TR-FRET			0.029
Cc1cnc(-c2ccc(-c3ccc(NC(=O)Nc4c(F)cc(F)cc4F)cc3F)c3c2C(=O)NC3)[nH]1	FLT4	enzyme activity, inhibitor			0.0876
NCc1cccc(C(=O)NOCc2ccc(C(F)(F)F)cc2)c1	SIRT6	enzyme activity, inhibitor, fluorescence			41.2
COc1ccc2c(Oc3ccc4c(C(=O)Nc5ccccc5N)cccc4c3)ccnc2c1	FLT4	enzyme activity, inhibitor			0.009
NC(=O)c1ccc(C(=O)NOCc2ccc(Sc3ccc(Cl)cc3)c(C(F)(F)F)c2)cc1	SIRT6	enzyme activity, inhibitor, fluorescence			1.51
CSc1ccc(/C=C2/C(C)=C(CC(=O)O)c3cc(F)ccc32)cc1	Dual specificity calcium/calmodulin-dependent 3',5'-cyclic nucleotide phosphodiesterase 1A (PDE1A, Homo sapiens, UniProt P54750)	enzyme activity, inhibitor			> 100
Cc1nc2ccccc2c(=O)n1NC(=O)CSc1nc2ccccc2c(=O)n1-c1ccccc1	CTSB	enzyme activity, inhibitor			62.8
Cc1cc(-c2cc(C#N)ccc2O[C@@H]2C[C@]2(CO)c2ccc(F)cc2F)n[nH]1 (racemic)	ALK	enzyme activity, inhibitor, TR-FRET			0.034
N[C@@H](CC(=O)N1CCN(C(c2ccc(F)cc2)c2ccc(F)cc2)CC1)C(=O)N1Cc2ccccc2C1	Dipeptidyl peptidase 9 (DPP9, Homo sapiens, UniProt Q86TI2)	enzyme activity, inhibitor			0.322
C[C@@H]1CCO[C@H]2Cn3cc(C(=O)NCc4ccc(F)cc4F)c(=O)c(O)c3C(=O)N12	SLC47A1	transporter uptake, inhibitor, radiometric	HEK293	5 min, pH 8.5	6.3
CC(C)(C)Nc1nc(N)c(C(=O)c2ccc(Cl)cc2)s1	Cyclin-dependent kinase 2 (CDK2, Homo sapiens, UniProt P24941)	enzyme activity, inhibitor, mobility shift			4.9
Cc1cc(-c2cccc(S(C)(=O)=O)c2)[nH]n1	ALK	enzyme activity, inhibitor, TR-FRET			120
CN(Cc1ccc(NC(=O)C2=Cc3cc(-c4ccc(OCCCF)cc4)ccc3CCC2)cc1)C1CCOCC1	CCR5	ligand displacement, radioligand		cell membranes	2.7
OCc1cc(C(O)CNCCCCCCOCCCCc2ccccc2)ccc1O (centres unmarked)	CCR5	calcium signal, antagonist			64.6
COC[C@]1(c2ccc(F)cc2F)C[C@H]1Oc1ccc(C#N)cc1-c1cc(C)[nH]n1 (racemic)	ALK	phosphorylation in cells, inhibitor, ELISA			0.89
Cc1[nH]c(N)nc1-c1ccnc(Nc2ccc(N3CCOCC3)cc2)c1	MAPK10	enzyme activity, inhibitor, ELISA			1.39
CCOC(F)(F)c1nnc2cnc(-c3cnc(OCC(F)(F)F)c(F)c3)cn12	SCN5A	ion current, inhibitor, patch clamp			0.989
Nc1nonc1-n1cc(C(=O)N/N=C/c2ccc(C(F)(F)F)cc2[N+](=O)[O-])nn1	SIRT6	enzyme activity, inhibitor, fluorescence			6.2

SMILES	target	assay	test system	conditions	IC50 [µM]
CCc1ccc(/C=N/n2c(C)nc3ccc(C)cc3c2=O)s1	CTSB	enzyme activity, inhibitor			118
NC(=O)c1ccc(C(=O)NOCc2ccc(C(=O)c3ccccc3)cc2)cc1	SIRT6	enzyme activity, inhibitor, fluorescence			2.8
COc1cc(NCC(=O)Nn2c(C)nc3ccc(Cl)cc3c2=O)cc(OC)c1OC	CTSB	enzyme activity, inhibitor			70.5
Cc1ccc(C(=O)Nc2ccc(Oc3cc4cnn(C)c4cc3-c3cn[nH]c3)c(F)c2)c(=O)n1-c1ccc(F)cc1	TEK	cell growth or viability, ATP luminescence			0.063
CN(C)CCC=C1c2ccccc2CCc2ccccc21	SLC47A1	transporter uptake, inhibitor, radiometric	HEK293	5 min	29.6
NC(=O)c1ccc[n+]([C@@H]2O[C@H](COP(=O)([O-])OP(=O)(O)OC[C@H]3O[C@@H](n4cnc5c(N)ncnc54)[C@H](O)[C@@H]3O)[C@@H](O)[C@H]2O)c1	Protein mono-ADP-ribosyltransferase PARP14 (PARP14, Homo sapiens, UniProt Q460N5)	enzyme activity, inhibitor			110
Cc1cc(-c2ccncc2)n[nH]1	ALK	enzyme activity, inhibitor, TR-FRET			240
NC(=O)c1ccc(C(=O)NOCc2ccc(Sc3ccccc3)cc2)cc1	SIRT6	enzyme activity, inhibitor, fluorescence			1.78
COc1ccc(-c2ccc3[nH]c4ncc(-c5cccc([N+](=O)[O-])c5)cc4c3c2)cc1	ALK	enzyme activity, inhibitor, ELISA			9.3
NC(=O)c1ccc(C(=O)NOCc2ccc(C(F)(F)F)cc2)cc1	SIRT6	enzyme activity, inhibitor, fluorescence			3.13
Cc1cc(-c2cc(C#N)ccc2O[C@H]2C[C@H]2c2ccc(F)cc2F)n[nH]1	ALK	enzyme activity, inhibitor, TR-FRET			0.08
CSc1nc(C)c(-c2ccnc(NC3CCOCC3)c2)[nH]1	MAPK10	enzyme activity, inhibitor, ELISA			2.63
CN(Cc1ccc(NC(=O)C2=Cc3cc(-c4ccc(OCCCCCCCF)cc4)ccc3CCC2)cc1)C1CCOCC1	CCR2	calcium signal, antagonist			0.0011
CNC(=O)c1cc2c(Oc3ccc(NC(=O)C4(C(=O)Nc5ccc(F)cc5)CC4)cc3)ccnc2cc1OC	TEK	enzyme activity, inhibitor, radiometric			0.032
Nc1nonc1-n1cc(C(=O)N/N=C/c2ccccc2C(=O)O)nn1	SIRT6	enzyme activity, inhibitor, fluorescence			59.5
COc1ccccc1CONC(=O)c1ccc(C(N)=O)cc1	SIRT6	enzyme activity, inhibitor, fluorescence			61.7
CC(C)CCNC(=O)c1csc(-c2cccc(Cl)c2Cl)n1	Pantothenate kinase 1 (Homo sapiens, UniProt Q8TE04)	enzyme activity, inhibitor, ATP luminescence			0.93
O=[N+]([O-])C=Cc1ccc2[nH]c3ncc(Cl)cc3c2c1	ALK	enzyme activity, inhibitor, ELISA			3.3
Cc1cc(Nc2cc(CN3CCOCC3)c3nc(C)c(Cc4ccc(Cl)cc4F)n3n2)n[nH]1	FLT4	enzyme activity, inhibitor, TR-FRET			0.025
CN(Cc1ccc(NC(=O)C2=Cc3cc(-c4ccc(OCCCCCF)cc4)ccc3CCC2)cc1)C1CCOCC1	CCR5	ligand displacement, radioligand		cell membranes	2
NC(=O)c1ccc(C(=O)NOCc2ccc(Sc3cccc(C(F)(F)F)c3)c(C(F)(F)F)c2)cc1	SIRT6	enzyme activity, inhibitor, fluorescence			1.1
C=C(C)C(CC=C(C)C)Cc1c(O)cc(OC)c2c1O[C@H](c1ccc(O)cc1O)CC2=O (single isomer, unassigned; (-))	FASN	enzyme activity, inhibitor, radiometric			10.3
CN(Cc1ccc(NC(=O)C2=Cc3cc(-c4ccc(OCCCCCO)cc4)ccc3CCC2)cc1)C1CCOCC1	CCR2	calcium signal, antagonist			0.01
Nc1nonc1-n1cc(C(=O)N/N=C/c2ccco2)nn1	SIRT6	enzyme activity, inhibitor, fluorescence			14
COC(=O)c1ccc(C(=O)NOCc2ccccc2)cc1	SIRT6	enzyme activity, inhibitor, fluorescence			89.7
